Measured values as given in ChEMBL document CHEMBL2429718, “MT-Stabilizer, Dictyostatin, Exhibits Prolonged Brain Retention and Activity: Potential Therapeutic Implications” (ACS Med Chem Lett, 2013).
The source made the active and inactive calls. The calls are words filed in the database; no cut-off is given here.

Legend:
[1] = Fraction unbound in CD1 mouse brain at 5 mg/kg, ip administered as single dose; format: ADME, organism-based; set-up: dose 5 mg/kg, route intraperitoneal; conditions: in vivo
[2] = Drug uptake in CD1 mouse brain at 5 mg/kg, ip administered as single dose at 16 hrs; format: ADME, organism-based; set-up: dose 5 mg/kg, route intraperitoneal; conditions: read-out: Drug uptake
Procedure, shortened: (§1)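 CD1 mice received one i.p. dose of 5 mg/kg. Blood and brain were taken from groups of animals at several times after dosing, with n = 3 mice per time point, and compound levels were measured in plasma and brain. Exposure was expressed as AUC over 0.25–4 h. Concentrations at 4 h and 16 h are given as mean ± SD.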

[3] = (§2) Plasma concentration in CD1 mouse at 5 mg/kg, ip administered as single dose at 16 hrs; format: ADME, organism-based; set-up: dose 5 mg/kg, route intraperitoneal; conditions: CD1, mouse, plasma; procedure, shortened: as §1
[4] = system: HEK293; assay: Stabilization of microtubule in HEK293 cells assessed as increase in acetylated alpha-tubulin at 1to 10 nM after 4 hrs by ELISA; format: cell-based; conditions: Homo sapiens
Procedure, shortened: (§3)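 In HEK293 cells, microtubule stabilization was read as compound-induced elevation of acetylated α-tubulin. Compounds were tested across a concentration series that included 1, 10 and 100 nM, with n = 4 per condition. Values are given as mean ± SEM.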

[5] = system: Brain; assay: Stabilization of microtubule brain in CD1 mouse assessed as increase in acetylated alpha-tubulin at 5 mg/kg, ip administered as single dose measured after 7 days relative to vehicle-treated control; format: functional, organism-based; set-up: dose 5 mg/kg
Procedure, shortened: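 Wild-type mice received one i.p. dose of 5 mg/kg, with DMSO as vehicle control, and 3 mice per treatment. Brains were collected 7 days later and the acetylated α-tubulin to α-tubulin ratio was measured. The mean ratio of treated mice was normalized to that of vehicle-treated mice.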

[6] = AUC (0.25 to 4 hrs) in CD1 mouse plasma at 5 mg/kg, ip administered as single dose at 4 hrs; format: ADME, organism-based; set-up: time 0.25-4 hr, dose 5 mg/kg, route intraperitoneal; procedure, shortened: as §1
[7] = Plasma concentration in CD1 mouse at 5 mg/kg, ip administered as single dose at 4 hrs; format: ADME, organism-based; set-up: dose 5 mg/kg, route intraperitoneal; procedure, shortened: as §1
[8] = Drug uptake in CD1 mouse brain at 5 mg/kg, ip administered as single dose at 4 hrs; format: ADME, organism-based; set-up: dose 5 mg/kg, route intraperitoneal; conditions: read-out: Drug uptake; procedure, shortened: as §1
[9] = system: Plasma; assay: Fraction unbound in CD1 mouse plasma at 5 mg/kg, ip dministered as single dose; format: ADME, organism-based; set-up: dose 5 mg/kg, route intraperitoneal; conditions: in vivo
[10] = AUC (0.5 to 16 hrs) in CD1 mouse brain at 5 mg/kg, ip administered as single dose at 4 hrs; format: ADME, organism-based; set-up: time 0.5-16 hr, dose 5 mg/kg, route intraperitoneal
[11] = system: HEK293; assay: Stabilization of microtubule in HEK293 cells assessed as increase in acetylated alpha-tubulin after 4 hrs by ELISA; format: cell-based; conditions: Homo sapiens; procedure, shortened: as §3
[12] = system: Plasma; assay: as §2; format: ADME, organism-based; set-up: dose 5 mg/kg, route intraperitoneal; conditions: mouse, in vivo, 16 h, BLD = below limit of detection; procedure, shortened: as §1
[13] = system: HEK293; assay: Stabilization of microtubule in HEK293 cells assessed as increase in acetylated alpha-tubulin at 100 nM after 4 hrs by ELISA; format: cell-based; conditions: Homo sapiens; procedure, shortened: as §3
[14] = AUC (0.25 to 4 hrs) in CD1 mouse brain at 5 mg/kg, ip administered as single dose at 4 hrs; format: ADME, organism-based; set-up: time upper 4 hr, time lower 0.25 hr, dose 5 mg/kg, route intraperitoneal; procedure, shortened: as §1

## C=C/C=C\[C@H](C)[C@@H]1OC(=O)/C=C\C=C\[C@@H](C)[C@@H](O)C[C@H](O)/C=C\[C@H](C)[C@H](O)[C@@H](C)C[C@@H](C)CC[C@@H](O)[C@@H]1C [DICTYOSTATIN]
[1]
  Fu: 0.5%
[2]
  concentration at 16 h: 383 nM
[3]
  concentration at 16 h: 77 nM
[4]
  Activity: Active
[5]
  Activity: Active
[6]
  AUC(0-t) at 4 h: 5.54 µM·h
[7]
  concentration at 4 h: 83 nM
[8]
  concentration at 4 h: 412 nM
[9]
  Fu: 0.9%
[10]
  AUC(0-t): 6.25 µM·h
[11]
  Activity: Dose-dependent effect

## C/C1=C/C[C@@H](/C(C)=C/c2csc(C)n2)OC(=O)C[C@H](O)C(C)(C)C(=O)[C@H](C)[C@@H](O)[C@@H](C)CCC1 [EPOTHILONE D]
[2]
  concentration at 16 h: 111 nM
[12]
  Cp: BLD
[7]
  concentration at 4 h: 19 nM
[8]
  concentration at 4 h: 161 nM
[13]
  Activity: Active
[11]
  Activity: Dose-dependent effect

## C=C/C=C\[C@H](C)[C@H](OC(N)=O)[C@@H](C)[C@H](O)[C@@H](C)C/C(C)=C\[C@H](C)[C@@H](O)[C@@H](C)/C=C\[C@@H](O)C[C@@H]1OC(=O)[C@H](C)[C@@H](O)[C@H]1C [DISERMOLIDE]
[14]
  AUC(0-t) at 4 h: 0.112 µM·h
[6]
  AUC(0-t) at 4 h: 0.439 µM·h
[11]
  Activity: Dose-dependent effect
